Experiment [1] concerns MDA-MB-231. Briefly: Cytotoxicity against human MDA-MB-231 cells assessed as cell viability at 100 uM after 48 hrs under hypoxic conditions by MTT assay (reference value: 100%). It counts as functional. The note with it: MDA-MB-231, 48 h, read-out: Activity. The procedure, abridged: (§1)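 Cells cultured in high-glucose DMEM with 20% FBS at 37 °C and 5% CO2, seeded at 1x10^4/well, then dosed 24 h later (0–200 μM) for 48 h. Hypoxia: 1% O2, 5% CO2, balance N2 in a hypoxic workstation; normoxia: 20% O2 in air, 5% CO2. MTT (1 mg/ml) for 30 min at 37 °C, formazan dissolved in DMSO, A550. Untreated control set to 100%; quadruplicates, ≥3 cell batches, mean ± S.E.M.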

Experiment [2] has as its system HT-29. Briefly: Cytotoxicity against human HT-29 cells assessed as cell viability at 100 uM after 48 hrs under hypoxic conditions by MTT assay (reference value: 100%). Format: functional. The note with it: Homo sapiens, HT-29, 48 h; read-out: Activity. The procedure, abridged: as §1
For experiment [3], the system named is HT-29. Nature of the experiment: Cytotoxicity against human HT-29 cells assessed as cell viability at 100 uM after 48 hrs under normoxic conditions by MTT assay (reference value: 100%). Conditions: Homo sapiens, HT-29, 48 h; read-out: Activity. Format: functional. The procedure, abridged: as §1
The test system of experiment [4] is PC-3. Briefly: Cytotoxicity against human PC3 cells assessed as cell viability at 30 uM after 48 hrs under normoxic conditions by MTT assay (reference value: 100%). Conditions: PC-3, 48 h, read-out: Activity. It counts as functional. The procedure, abridged:
as §1

In experiment [5] the test system is PC-3. Briefly: Cytotoxicity against human PC3 cells assessed as cell viability at 200 uM after 48 hrs under hypoxic conditions by MTT assay (reference value: 100%). It counts as functional. Conditions: PC-3, 48 h, read-out: Activity. The procedure, abridged:
as §1

Experiment [6] concerns the target Carbonic anhydrase 12 (Homo sapiens, UniProt O43570).
The test system of experiment [7] is PC-3. Nature of the experiment: Cytotoxicity against human PC3 cells assessed as reduction in cell viability after 48 hrs under normoxic conditions by MTT assay. Format: functional, cell-based. Conditions: for IC50: PC-3, 48 h. The procedure, abridged: as §1
In experiment [8] the test system is MDA-MB-231. Briefly: Cytotoxicity against human MDA-MB-231 cells assessed as cell viability at 200 uM after 48 hrs under normoxic conditions by MTT assay (reference value: 100%). Format: functional. The note with it: MDA-MB-231, 48 h, read-out: Activity. The procedure, abridged:
as §1

For experiment [9], the system named is MDA-MB-231. Nature of the experiment: Cytotoxicity against human MDA-MB-231 cells assessed as reduction in cell viability after 48 hrs under normoxic conditions by MTT assay. Format: functional, cell-based. Conditions: for IC50: MDA-MB-231, 48 h. The procedure, abridged:
as §1

Experiment [10] relates to MDA-MB-231. Nature of the experiment: Cytotoxicity against human MDA-MB-231 cells assessed as cell viability at 200 uM after 48 hrs under hypoxic conditions by MTT assay (reference value: 100%). Format: functional. The note with it: MDA-MB-231, 48 h, read-out: Activity. The procedure, abridged:
as §1

Experiment [11] relates to HT-29. Nature of the experiment: Cytotoxicity against human HT-29 cells assessed as reduction in cell viability after 48 hrs under hypoxic conditions by MTT assay. Format: functional, cell-based. The note with it: for IC50: HT-29, 48 h. The procedure, abridged: as §1
Experiment [12] deals with PC-3. Briefly: Cytotoxicity against human PC3 cells assessed as cell viability at 30 uM after 48 hrs under hypoxic conditions by MTT assay (reference value: 100%). Format: functional. Conditions: PC-3, 48 h, read-out: Activity. The procedure, abridged:
as §1

Experiment [13] relates to MDA-MB-231. Nature of the experiment: Cytotoxicity against human MDA-MB-231 cells assessed as cell viability at 30 uM after 48 hrs under normoxic conditions by MTT assay (reference value: 100%). Format: functional. Conditions: MDA-MB-231, 48 h, read-out: Activity. The procedure, abridged:
as §1

Experiment [14] has as its target Carbonic anhydrase 9 (Homo sapiens, UniProt Q16790). Briefly: Inhibition of carbonic anhydrase 9 (unknown origin) preincubated for 15 mins by stopped flow CO2 hydration assay.
For experiment [15], the system named is HT-29. Briefly: Cytotoxicity against human HT-29 cells assessed as reduction in cell viability after 48 hrs under normoxic conditions by MTT assay. Format: functional, cell-based. The note with it: for IC50: HT-29, 48 h. The procedure, abridged:
as §1

The species named for experiment [16] is Homo sapiens. Nature of the experiment: Selectivity ratio of Ki for carbonic anhydrase 2 (unknown origin) to Ki for carbonic anhydrase 9 (unknown origin).
Experiment [17] has as its system MDA-MB-231. Nature of the experiment: Cytotoxicity against human MDA-MB-231 cells assessed as reduction in cell viability after 48 hrs under hypoxic conditions by MTT assay. It counts as functional, cell-based. Conditions: for IC50: MDA-MB-231, 48 h. The procedure, abridged: as §1
Experiment [18] has as its system PC-3. Briefly: Cytotoxicity against human PC3 cells assessed as cell viability at 100 uM after 48 hrs under normoxic conditions by MTT assay (reference value: 100%). It counts as functional. Conditions: PC-3, 48 h, read-out: Activity. The procedure, abridged:
as §1

Experiment [19] has as its system PC-3. Briefly: Cytotoxicity against human PC3 cells assessed as cell viability at 200 uM after 48 hrs under normoxic conditions by MTT assay (reference value: 100%). Format: functional. Conditions: PC-3, 48 h, read-out: Activity. The procedure, abridged:
as §1

The subject of experiment [20] is HT-29. Nature of the experiment: Cytotoxicity against human HT-29 cells assessed as cell viability at 30 uM after 48 hrs under normoxic conditions by MTT assay (reference value: 100%). Conditions: Homo sapiens, HT-29, 48 h; read-out: Activity. It counts as functional. The procedure, abridged: as §1
For experiment [21], the system named is MDA-MB-231. Nature of the experiment: Potency index, ratio of cytotoxicity against human MDA-MB-231 cells assessed as reduction in cell viability at 100 uM after 48 hrs under hypoxic conditions by MTT assay to cytotoxicity against human MDA-MB-231 cells assessed as reduction in cell viability at 100 uM after 48 hrs under normoxic conditions by MTT assay. It counts as functional.

The test system of experiment [22] is HT-29. Nature of the experiment: Cytotoxicity against human HT-29 cells assessed as cell viability at 30 uM after 48 hrs under hypoxic conditions by MTT assay (reference value: 100%). Format: functional. The note with it: Homo sapiens, HT-29, 48 h; read-out: Activity. The procedure, abridged:
as §1

Experiment [23] concerns MDA-MB-231. Briefly: Cytotoxicity against human MDA-MB-231 cells assessed as cell viability at 30 uM after 48 hrs under hypoxic conditions by MTT assay (reference value: 100%). It counts as functional. The note with it: MDA-MB-231, 48 h, read-out: Activity. The procedure, abridged:
as §1

Experiment [24] relates to MDA-MB-231. Briefly: Cytotoxicity against human MDA-MB-231 cells assessed as cell viability at 100 uM after 48 hrs under normoxic conditions by MTT assay (reference value: 100%). The note with it: MDA-MB-231, 48 h, read-out: Activity. It counts as functional. The procedure, abridged: as §1
Experiment [25] concerns HT-29. Briefly: Cytotoxicity against human HT-29 cells assessed as cell viability at 300 uM after 48 hrs under hypoxic conditions by MTT assay (reference value: 100%). Format: functional. The note with it: HT-29, 48 h, read-out: Activity.
Experiment [26] deals with PC-3. Briefly: Cytotoxicity against human PC3 cells assessed as cell viability at 100 uM after 48 hrs under hypoxic conditions by MTT assay (reference value: 100%). It counts as functional. Conditions: PC-3, 48 h, read-out: Activity. The procedure, abridged:
as §1

The subject of experiment [27] is PC-3. Nature of the experiment: Cytotoxicity against human PC3 cells assessed as reduction in cell viability after 48 hrs under hypoxic conditions by MTT assay. It counts as functional, cell-based. Conditions: for IC50: PC-3, 48 h. The procedure, abridged: as §1
The target of experiment [28] is Carbonic anhydrase 2 (Homo sapiens, UniProt P00918). Briefly: Inhibition of carbonic anhydrase 2 (unknown origin) preincubated for 15 mins by stopped flow CO2 hydration assay.
For experiment [29], the system named is HT-29. Nature of the experiment: Cytotoxicity against human HT-29 cells assessed as cell viability at 200 uM after 48 hrs under normoxic conditions by MTT assay (reference value: 100%). Format: functional. The note with it: Homo sapiens, HT-29, 48 h; read-out: Activity. The procedure, abridged:
as §1

Experiment [30] has as its system HT-29. Briefly: Cytotoxicity against human HT-29 cells assessed as cell viability at 200 uM after 48 hrs under hypoxic conditions by MTT assay (reference value: 100%). The note with it: Homo sapiens, HT-29, 48 h; read-out: Activity. It counts as functional. The procedure, abridged: as §1
Experiment [31] concerns the target Carbonic anhydrase 1 (Homo sapiens, UniProt P00915). Briefly: Inhibition of recombinant human cytosolic carbonic anhydrase 1 preincubated for 15 mins by stopped flow CO2 hydration assay.

Where only a bound is given, the exact number is not on record here.

Sequence of Carbonic anhydrase 12 (O43570 whole entry): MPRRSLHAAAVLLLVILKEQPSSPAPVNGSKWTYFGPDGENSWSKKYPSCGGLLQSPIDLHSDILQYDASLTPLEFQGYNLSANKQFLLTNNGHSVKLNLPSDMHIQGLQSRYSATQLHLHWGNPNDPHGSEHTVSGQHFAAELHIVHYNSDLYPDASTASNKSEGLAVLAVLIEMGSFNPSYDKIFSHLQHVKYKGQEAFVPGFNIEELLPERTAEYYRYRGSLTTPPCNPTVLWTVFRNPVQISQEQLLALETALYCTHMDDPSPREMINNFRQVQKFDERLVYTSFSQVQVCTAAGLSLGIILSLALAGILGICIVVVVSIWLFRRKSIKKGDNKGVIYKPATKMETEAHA
Sequence of Carbonic anhydrase 1 (P00915 whole entry): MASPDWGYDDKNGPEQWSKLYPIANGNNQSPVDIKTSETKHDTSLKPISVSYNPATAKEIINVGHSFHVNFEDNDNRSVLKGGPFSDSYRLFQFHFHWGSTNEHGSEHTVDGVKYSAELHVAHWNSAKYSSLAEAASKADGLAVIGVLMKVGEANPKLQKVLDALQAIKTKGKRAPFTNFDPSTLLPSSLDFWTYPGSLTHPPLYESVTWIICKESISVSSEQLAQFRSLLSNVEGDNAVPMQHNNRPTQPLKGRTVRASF

Regarding `NS(=O)(=O)c1cc(NC(=O)Nc2cc(C(F)(F)F)cc(C(F)(F)F)c2)c(O)c([N+](=O)[O-])c1`, the viability at 100 µM in experiment [1] is 19.8%; in experiment [2], 63.6%; in experiment [3], 22.7%; in [18], 23.4%; in experiment [24] it was 101%; in experiment [26], 20.1%. Besides, the viability at 30 µM in [4] was 118%; in experiment [12] it was 109%; in experiment [13], 106%; in [20] it was 102%; in experiment [22], 98.6%; in experiment [23], 100%. The viability at 200 µM in [5] was determined as 19.6%; in experiment [8] it was 45.8%; in [10], 20.2%; in [19] it was 20.9%. For the same compound, the Ki in experiment [6] is 0.46 µM; in experiment [14], 0.34 µM. Besides, the Activity result in experiment [7], in experiment [9], in experiment [11], in [15], in experiment [17] and in [27] was “Dose-dependent effect” each time. For the same compound, the IC50 came to 68.6 µM in experiment [7]; 196 µM in experiment [9]; 133 µM in experiment [11]; 60.2 µM in [15]; 63.2 µM in experiment [17]; 70.6 µM in [27]. For the same compound, in [16], the Ratio Ki was found to be 5. In experiment [21], the Ratio stood at 4. For the same compound, the viability at 300 µM in experiment [25] was 25.6%.
Take `NS(=O)(=O)c1cc(NC(=O)Nc2ccc(C(F)(F)F)cc2)c(O)c([N+](=O)[O-])c1`: the inhibition constant Ki in experiment [6] is 0.95 µM; in [14] it was 0.63 µM; in [28], 0.2 µM.
Consider `NS(=O)(=O)c1cc(NC(=O)Nc2ccc3c(c2)OCO3)c(O)c([N+](=O)[O-])c1`, for which the viability at 100 µM in experiment [1] turned out to be 92.2%; in experiment [2], 22.8%; in experiment [3], 62.7%; in [18], 65.9%; in [24], 95%; in [26], 77.5%. For the same compound, the viability at 30 µM amounted to 80.1% in experiment [4]; 101% in experiment [12]; 105% in [13]; 71.5% in experiment [20]; 28.3% in [22]; 105% in experiment [23]. Besides, the viability at 200 µM is 70.2% in [5]; 60.4% in experiment [29]; 103% in experiment [8]; 67.5% in [10]; 24.6% in experiment [30]; 61.6% in experiment [19]. Further, the Ki in experiment [6] is 0.25 µM; in [14], 0.15 µM; in experiment [31], greater than 50 µM. Further, the Activity entry in experiment [7], in experiment [9], in [11], in experiment [15], in [17] and in experiment [27] was “Dose-dependent effect” in each case. Besides, the IC50 is greater than 200 µM in [7]; greater than 200 µM in experiment [9]; 79.5 µM in [11]; greater than 200 µM in experiment [15]; greater than 200 µM in experiment [17]; greater than 200 µM in experiment [27]. Further, in experiment [16], the Ratio Ki turned out to be 30.

The record behind these values is ChEMBL document CHEMBL4261658, “4-Hydroxy-3-nitro-5-ureido-benzenesulfonamides Selectively Target the Tumor-Associated Carbonic Anhydrase Isoforms IX and XII Showing Hypoxia-Enhanced Antiproliferative Profiles” (J Med Chem, 2018).
